{
  "source": "ChEMBL document CHEMBL1671745",
  "about": "(Antimicrob Agents Chemother, 2010)",
  "key": {"[1]": {"assay": "AUC (0 to 24 hrs) in Staphylococcus aureus in in vitro pharmacokinetic/pharmacodynamic model at 250 mg every 12 hrs", "format": "ADME, organism-based", "set-up": "dose 250 mg, time < 24 hr"}, "Staphylococcus aureus [2]": {"tested_on": "Staphylococcus aureus", "assay": "fCmax in Staphylococcus aureus in in vitro pharmacokinetic/pharmacodynamic model at 250 mg every 12 hrs", "format": "ADME, organism-based"}, "[3]": {"assay": "Half life in Staphylococcus aureus in in vitro pharmacokinetic/pharmacodynamic model at 250 mg every 12 hrs", "format": "ADME, organism-based"}, "Staphylococcus aureus [4]": {"tested_on": "Staphylococcus aureus", "assay": "Antimicrobial activity against methicillin-susceptible Staphylococcus aureus SH1000 by CLSI broth microdilution method", "format": "functional"}, "Staphylococcus aureus [5]": {"tested_on": "Staphylococcus aureus", "assay": "Antimicrobial activity against methicillin-susceptible Staphylococcus aureus SH1000 assessed as inhibition of bacterial biofilm formation by CLSI broth microdilution method", "format": "functional"}, "Staphylococcus aureus [6]": {"tested_on": "Staphylococcus aureus", "assay": "fCmax in Staphylococcus aureus in in vitro pharmacokinetic/pharmacodynamic model", "format": "ADME, organism-based", "outline": "(§1)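 Biofilm reactor with polystyrene coupons, simulating human free-drug profiles in supplemented Mueller-Hinton broth (calcium 25 μg/ml, magnesium 12.5 μg/ml) after a 40-h biofilm conditioning phase. Vancomycin was measured by fluorescence polarization immunoassay (lower limit 2 μg/ml). […] Half-life, AUC and peak were derived by the trapezoidal method.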"}, "Staphylococcus aureus [7]": {"tested_on": "Staphylococcus aureus", "assay": "Antimicrobial activity against methicillin-resistant Staphylococcus aureus N315 assessed as inhibition of bacterial biofilm formation by CLSI broth microdilution method", "format": "functional", "outline": "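Biofilm MIC determined using the modified Calgary biofilm device method.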"}, "[8]": {"assay": "AUC (0 to 24 hrs) in Staphylococcus aureus in in vitro pharmacokinetic/pharmacodynamic model", "format": "ADME, organism-based", "set-up": "time < 24 hr", "outline": "as §1"}, "Staphylococcus aureus [9]": {"tested_on": "Staphylococcus aureus", "assay": "Antimicrobial activity against methicillin-resistant Staphylococcus aureus N315 by CLSI broth microdilution method", "format": "functional"}, "[10]": {"assay": "Half life in Staphylococcus aureus in in vitro pharmacokinetic/pharmacodynamic model", "format": "ADME, organism-based", "outline": "as §1"}, "Staphylococcus aureus [11]": {"tested_on": "Staphylococcus aureus", "assay": "Bactericidal activity against methicillin-resistant Staphylococcus aureus N315 in in vitro pharmacokinetic/pharmacodynamic model assessed as decrease in biofilm bacterial count at 10 mg/kg every 24 hrs measured after 72 hrs", "format": "functional", "outline": "(§2)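 Biofilm reactor with polystyrene coupons. Conditioning: 24 h at 37°C in TSB with 1% glucose, then 16 h continuous flow of TSB with 10% glucose (30-min residence time). […] Coupons (biofilm cells, recovered by vortex/sonication) and medium (planktonic cells) sampled 0–72 h and plated on TSA. Limit of detection 2 log10 CFU/ml, extended to 1 by filtration. Duplicate models.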"}, "Staphylococcus aureus [12]": {"tested_on": "Staphylococcus aureus", "assay": "Bactericidal activity against methicillin-resistant Staphylococcus aureus N315 planktonic cell in in vitro pharmacokinetic/pharmacodynamic model assessed as decrease in bacterial count at 10 mg/kg every 24 hrs measured after 72 hrs", "format": "functional", "outline": "as §2"}, "Staphylococcus aureus [13]": {"tested_on": "Staphylococcus aureus", "assay": "Bactericidal activity against Staphylococcus aureus in in vitro pharmacokinetic/pharmacodynamic model assessed as decrease in biofilm bacterial count at 10 mg/kg every 24 hrs", "format": "functional", "outline": "(§3)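 MSSA SH1000 or MRSA N315 biofilm was conditioned for 40 h (24 h batch in 1% glucose TSB at 37°C, then 16 h flow in 10% glucose TSB) on polystyrene coupons. Simulated regimens ran 72 h in SMHB, duplicate models. Three coupons per time point (0–72 h) were saline-washed, vortexed and sonicated, and drop-plated on TSA. Reduction is log10 CFU/ml versus start; ≥3-log10 counts as bactericidal.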"}, "[14]": {"assay": "Half life in Staphylococcus aureus in in vitro pharmacokinetic/pharmacodynamic model at 10 mg/kg every 24 hrs", "format": "ADME, organism-based", "set-up": "dose 10 mg/kg", "outline": "as §1"}, "Staphylococcus aureus [15]": {"tested_on": "Staphylococcus aureus", "assay": "Bactericidal activity against methicillin-resistant Staphylococcus aureus N315 in in vitro pharmacokinetic/pharmacodynamic model assessed as decrease in planktonic cell count at 10 mg/kg every 24 hrs measured after 48 hrs", "format": "functional, organism-based", "set-up": "dose 10 mg/kg", "outline": "as §2"}, "[16]": {"assay": "AUC (0 to 24 hrs) in Staphylococcus aureus in in vitro pharmacokinetic/pharmacodynamic model at 10 mg/kg every 24 hrs", "format": "ADME, organism-based", "set-up": "time < 24 hr, dose 10 mg/kg", "outline": "as §1"}, "Staphylococcus aureus [17]": {"tested_on": "Staphylococcus aureus", "assay": "Bactericidal activity against methicillin-resistant Staphylococcus aureus N315 planktonic cell in in vitro pharmacokinetic/pharmacodynamic model assessed as decrease in bacterial count at 10 mg/kg every 24 hrs", "format": "functional, organism-based", "set-up": "dose 10 mg/kg", "outline": "as §2"}, "Staphylococcus aureus [18]": {"tested_on": "Staphylococcus aureus", "assay": "fCmax in Staphylococcus aureus in in vitro pharmacokinetic/pharmacodynamic model at 10 mg/kg every 24 hrs", "format": "ADME, organism-based", "set-up": "dose 10 mg/kg", "outline": "as §1"}, "Staphylococcus aureus [19]": {"tested_on": "Staphylococcus aureus", "assay": "Bactericidal activity against Staphylococcus aureus in in vitro pharmacokinetic/pharmacodynamic model assessed as decrease in planktonic cell count at 10 mg/kg every 24 hrs", "format": "functional", "outline": "(§4)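 Planktonic cells were sampled (≈1 ml) from the flow biofilm reactor at 0, 4, 8, 24, 32, 48, 56 and 72 h during simulated regimens in SMHB, with duplicate models. Samples were serially diluted or vacuum-filtered against carryover, spiral-plated on TSA, and grown 24 h at 37°C; detection limit 1–2 log10 CFU/ml. Bactericidal means a ≥3-log10 CFU/ml fall from the starting inoculum.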"}, "Staphylococcus aureus [20]": {"tested_on": "Staphylococcus aureus", "assay": "fCmax in Staphylococcus aureus in in vitro pharmacokinetic/pharmacodynamic model at 600 mg every 24 hrs", "format": "ADME, organism-based"}, "[21]": {"assay": "AUC (0 to 24 hrs) in Staphylococcus aureus in in vitro pharmacokinetic/pharmacodynamic model at 600 mg every 24 hrs", "format": "ADME, organism-based", "set-up": "dose 600 mg, time < 24 hr"}, "Staphylococcus aureus [22]": {"tested_on": "Staphylococcus aureus", "assay": "Bactericidal activity against Staphylococcus aureus in in vitro pharmacokinetic/pharmacodynamic model assessed as decrease in biofilm bacterial count at 400 mg every 24 hrs", "format": "functional", "outline": "as §3"}, "Staphylococcus aureus [23]": {"tested_on": "Staphylococcus aureus", "assay": "fCmax in Staphylococcus aureus in in vitro pharmacokinetic/pharmacodynamic model at 400 mg every 24 hrs", "format": "ADME, organism-based"}, "Staphylococcus aureus [24]": {"tested_on": "Staphylococcus aureus", "assay": "Bactericidal activity against Staphylococcus aureus in in vitro pharmacokinetic/pharmacodynamic model assessed as decrease in planktonic cell count at 400 mg every 24 hrs measured after 72 hrs", "format": "functional", "outline": "as §4"}, "Staphylococcus aureus [25]": {"tested_on": "Staphylococcus aureus", "assay": "Bactericidal activity against Staphylococcus aureus in in vitro pharmacokinetic/pharmacodynamic model assessed as decrease in planktonic cell count at 400 mg every 24 hrs", "format": "functional", "outline": "as §4"}, "[26]": {"assay": "AUC (0 to 24 hrs) in Staphylococcus aureus in in vitro pharmacokinetic/pharmacodynamic model at 400 mg every 24 hrs", "format": "ADME, organism-based", "set-up": "time < 24 hr, dose 400 mg"}, "Staphylococcus aureus [27]": {"tested_on": "Staphylococcus aureus", "assay": "Bactericidal activity against Staphylococcus aureus in in vitro pharmacokinetic/pharmacodynamic model assessed as decrease in biofilm bacterial count at 400 mg every 24 hrs measured after 72 hrs", "format": "functional", "outline": "as §3"}},
  "note": "The source made the active and inactive calls. No cut-off for these calls is given here.",
  "data": [
    {"smiles": "CC[C@H]1OC(=O)[C@H](C)[C@@H](O[C@H]2C[C@@](C)(OC)[C@@H](O)[C@H](C)O2)[C@H](C)[C@@H](O[C@@H]2O[C@H](C)C[C@H](N(C)C)[C@H]2O)[C@](C)(OC)C[C@@H](C)C(=O)[C@H](C)[C@@H](O)[C@]1(C)O", "note": "[CLARITHROMYCIN]", "values": [
      {"measurement": "AUC at 24 h", "setting": "[1]", "value": 6.53, "unit": "µg·h/mL"},
      {"measurement": "fCmax", "setting": "Staphylococcus aureus [2]", "value": 1.15, "unit": "µg/mL"},
      {"measurement": "half-life", "setting": "[3]", "value": 3.91, "unit": "h"},
      {"measurement": "MIC", "setting": "Staphylococcus aureus [4]", "value": "> 128", "unit": "mg/L"},
      {"measurement": "MBIC", "setting": "Staphylococcus aureus [5]", "value": ">128", "unit": "µg/mL"}
    ]},
    {"smiles": "CN[C@H](CC(C)C)C(=O)N[C@H]1C(=O)N[C@@H](CC(N)=O)C(=O)N[C@H]2C(=O)N[C@H]3C(=O)N[C@H](C(=O)N[C@H](C(=O)O)c4cc(O)cc(O)c4-c4cc3ccc4O)[C@H](O)c3ccc(c(Cl)c3)Oc3cc2cc(c3O[C@@H]2O[C@H](CO)[C@@H](O)[C@H](O)[C@H]2O[C@H]2C[C@](C)(N)[C@H](O)[C@H](C)O2)Oc2ccc(cc2Cl)[C@H]1O", "note": "[VANCOMYCIN]", "values": [
      {"measurement": "fCmax", "setting": "Staphylococcus aureus [6]", "value": 22.6, "unit": "µg/mL"},
      {"measurement": "MBIC", "setting": "Staphylococcus aureus [7]", "value": 2, "unit": "µg/mL"},
      {"measurement": "AUC(0-t) at 24 h", "setting": "[8]", "value": 193, "unit": "µg·h/mL"},
      {"measurement": "MIC", "setting": "Staphylococcus aureus [9]", "value": 0.25, "unit": "mg/L"},
      {"measurement": "half-life", "setting": "[10]", "value": 5.91, "unit": "h"}
    ]},
    {"smiles": "CCCCCCCCCC(=O)N[C@@H](Cc1c[nH]c2ccccc12)C(=O)N[C@H](CC(N)=O)C(=O)N[C@@H](CC(=O)O)C(=O)N[C@@H]1C(=O)NCC(=O)N[C@@H](CCCN)C(=O)N[C@@H](CC(=O)O)C(=O)N[C@H](C)C(=O)N[C@@H](CC(=O)O)C(=O)NCC(=O)N[C@H](CO)C(=O)N[C@@H]([C@H](C)CC(=O)O)C(=O)N[C@@H](CC(=O)c2ccccc2N)C(=O)O[C@@H]1C", "values": [
      {"measurement": "log10CFU/ml", "setting": "Staphylococcus aureus [11]", "value": 2.73},
      {"measurement": "log10CFU/ml", "setting": "Staphylococcus aureus [12]", "value": 2.78},
      {"measurement": "log10CFU/ml", "setting": "Staphylococcus aureus [13]", "value": 2.83},
      {"measurement": "MIC", "setting": "Staphylococcus aureus [9]", "value": 0.125, "unit": "mg/L"},
      {"measurement": "MIC", "setting": "Staphylococcus aureus [4]", "value": 0.125, "unit": "mg/L"},
      {"measurement": "half-life", "setting": "[14]", "value": 8.21, "unit": "h"},
      {"measurement": "Activity", "setting": "Staphylococcus aureus [15]", "value": "inactive"},
      {"measurement": "AUC at 24 h", "setting": "[16]", "value": 200, "unit": "µg·h/mL"},
      {"measurement": "Activity", "setting": "Staphylococcus aureus [17]", "value": "Active"},
      {"measurement": "fCmax", "setting": "Staphylococcus aureus [18]", "value": 11.79, "unit": "µg/mL"},
      {"measurement": "MBIC", "setting": "Staphylococcus aureus [5]", "value": 2, "unit": "µg/mL"},
      {"measurement": "log10CFU/ml", "setting": "Staphylococcus aureus [19]", "value": 2.2}
    ]},
    {"smiles": "CO[C@H]1/C=C/O[C@@]2(C)Oc3c(C)c(O)c4c(O)c(c(/C=N/N5CCN(C)CC5)c(O)c4c3C2=O)NC(=O)/C(C)=C\\C=C\\[C@H](C)[C@H](O)[C@@H](C)[C@@H](O)[C@@H](C)[C@H](OC(C)=O)[C@@H]1C", "note": "[RIFAMPIN]", "values": [
      {"measurement": "MBIC", "setting": "Staphylococcus aureus [7]", "value": "<0.0625", "unit": "µg/mL"},
      {"measurement": "fCmax", "setting": "Staphylococcus aureus [20]", "value": 3.82, "unit": "µg/mL"},
      {"measurement": "MIC", "setting": "Staphylococcus aureus [9]", "value": "< 0.0625", "unit": "mg/L"},
      {"measurement": "AUC at 24 h", "setting": "[21]", "value": 19.7, "unit": "µg·h/mL"}
    ]},
    {"smiles": "COc1c(N2C[C@@H]3CCCN[C@@H]3C2)c(F)cc2c(=O)c(C(=O)O)cn(C3CC3)c12", "note": "[MOXIFLOXACIN]", "values": [
      {"measurement": "log10CFU/ml", "setting": "Staphylococcus aureus [22]", "value": 2.38},
      {"measurement": "fCmax", "setting": "Staphylococcus aureus [23]", "value": 2.52, "unit": "µg/mL"},
      {"measurement": "log10CFU/ml", "setting": "Staphylococcus aureus [24]", "value": 4.04},
      {"measurement": "log10CFU/ml", "setting": "Staphylococcus aureus [25]", "value": 2.33},
      {"measurement": "AUC at 24 h", "setting": "[26]", "value": 44.1, "unit": "µg·h/mL"},
      {"measurement": "log10CFU/ml", "setting": "Staphylococcus aureus [27]", "value": 4.06}
    ]}
  ]
}
